What was measured:
[1] = Cell cycle arrest in KB/HeLa cells assessed as accumulation at G2/M phase after 24 hrs by flow cytometric analysis; type: functional, cell-based; conditions: Homo sapiens
In short: (§1)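 Subconfluent KB/HeLa cells exposed to a range of compound concentrations for 24 h. Cell cycle phase distribution determined by flow cytometry. Experiments run at least in duplicate (n = 2).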

P388 [2] = assay: Antiproliferative activity against mouse P388 cells after 48 hrs by XTT assay; type: functional, cell-based; conditions: P388, 48 h
In short: (§2)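 XTT proliferation assay with 48 h incubation with test compound. Each experiment run at least in duplicate (n = 2). IC50 calculated by nonlinear regression of dose-response curves.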

[3] = Cell cycle arrest in KB/HeLa cells assessed as accumulation at S phase at 100 nM after 24 hrs by flow cytometric analysis; type: functional, cell-based; conditions: Homo sapiens; in short: as §1
[4] = Cytotoxicity against human KB/HeLa cells after 48 hrs by XTT assay; type: functional, cell-based; in short: as §2
[5] = Cell cycle arrest in KB/HeLa cells assessed as accumulation at G1 phase at 316 nM after 24 hrs by flow cytometric analysis; type: functional, cell-based; conditions: Homo sapiens; in short: as §1
[6] = Cell cycle arrest in KB/HeLa cells assessed as accumulation at G2M phase at 1000 nM after 24 hrs by flow cytometric analysis; type: functional, cell-based; conditions: Homo sapiens; in short: as §1
[7] = Cell cycle arrest in KB/HeLa cells assessed as accumulation at G1 phase at 3.16 nM after 24 hrs by flow cytometric analysis; type: functional, cell-based; conditions: Homo sapiens; in short: as §1
[8] = Cell cycle arrest in KB/HeLa cells assessed as accumulation at G1 phase at 31.6 nM after 24 hrs by flow cytometric analysis; type: functional, cell-based; conditions: Homo sapiens; in short: as §1
L1210 [9] = assay: Antiproliferative activity against mouse L1210 cells after 48 hrs by XTT assay; type: functional, cell-based; conditions: L1210, 48 h; in short: as §2
[10] = Antiproliferative activity against rat L12 cells after 48 hrs by XTT assay; type: functional, cell-based
K562 = assay: Antiproliferative activity against human K562 cells after 48 hrs; type: functional, cell-based; conditions: K562, 48 h
In short: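 Growth of K562 cells measured by counting cells with a hemocytometer after 48 h (2 days) of drug treatment. IC50 is the mean of at least three independent determinations.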

RKO [11] = assay: Cytotoxicity against human RKO cells with ectopic-inducible expression of p27kip1 after 48 hrs by XTT assay; type: functional, cell-based; in short: as §2
[12] = Cell cycle arrest in KB/HeLa cells assessed as accumulation at G2M phase at 10 nM after 24 hrs by flow cytometric analysis; type: functional, cell-based; conditions: Homo sapiens; in short: as §1
[13] = Cell cycle arrest in KB/HeLa cells assessed as accumulation at S phase at 10 nM after 24 hrs by flow cytometric analysis; type: functional, cell-based; conditions: Homo sapiens; in short: as §1
[14] = Cell cycle arrest in KB/HeLa cells assessed as accumulation at G2M phase at 3.16 nM after 24 hrs by flow cytometric analysis; type: functional, cell-based; conditions: Homo sapiens
[15] = Cell cycle arrest in KB/HeLa cells assessed as accumulation at G2M phase at 31.6 nM after 24 hrs by flow cytometric analysis; type: functional, cell-based; conditions: Homo sapiens; in short: as §1
[16] = Cell cycle arrest in KB/HeLa cells assessed as accumulation at G2M phase at 1 nM after 24 hrs by flow cytometric analysis; type: functional, cell-based; conditions: Homo sapiens; in short: as §1
[17] = Cell cycle arrest in KB/HeLa cells assessed as accumulation at G2M phase at 316 nM after 24 hrs by flow cytometric analysis; type: functional, cell-based; conditions: Homo sapiens; in short: as §1
[18] = Cell cycle arrest in KB/HeLa cells assessed as accumulation at S phase at 0.1 nM after 24 hrs by flow cytometric analysis; type: functional, cell-based; conditions: Homo sapiens; in short: as §1
[19] = Cell cycle arrest in KB/HeLa cells assessed as accumulation at G1 phase at 100 nM after 24 hrs by flow cytometric analysis; type: functional, cell-based; conditions: Homo sapiens; in short: as §1
[20] = Cell cycle arrest in KB/HeLa cells assessed as accumulation at S phase at 1000 nM after 24 hrs by flow cytometric analysis; type: functional, cell-based; conditions: Homo sapiens; in short: as §1
[21] = Cell cycle arrest in KB/HeLa cells assessed as accumulation at G2M phase at 0.3 nM after 24 hrs by flow cytometric analysis; type: functional, cell-based; conditions: Homo sapiens; in short: as §1
[22] = Cell cycle arrest in KB/HeLa cells assessed as accumulation at G1 phase at 0.3 nM after 24 hrs by flow cytometric analysis; type: functional, cell-based; conditions: Homo sapiens; in short: as §1
[23] = Cell cycle arrest in KB/HeLa cells assessed as accumulation at S phase at 3.16 nM after 24 hrs by flow cytometric analysis; type: functional, cell-based; conditions: Homo sapiens; in short: as §1
[24] = Cell cycle arrest in KB/HeLa cells assessed as accumulation at S phase at 0.3 nM after 24 hrs by flow cytometric analysis; type: functional, cell-based; conditions: Homo sapiens; in short: as §1
RKO [25] = assay: Cytotoxicity against human RKO cells after 48 hrs by XTT assay; type: functional, cell-based; in short: as §2
SK-OV-3 = assay: Cytotoxicity against human SKOV3 cells after 48 hrs by XTT assay; type: functional, cell-based; conditions: SK-OV-3, 48 h; in short: as §2
[26] = Cell cycle arrest in KB/HeLa cells assessed as accumulation at G2M phase at 100 nM after 24 hrs by flow cytometric analysis; type: functional, cell-based; conditions: Homo sapiens; in short: as §1
[27] = Cell cycle arrest in KB/HeLa cells assessed as accumulation at S phase at 316 nM after 24 hrs by flow cytometric analysis; type: functional, cell-based; conditions: Homo sapiens; in short: as §1
[28] = Cell cycle arrest in KB/HeLa cells assessed as accumulation at G2M phase at 0.1 nM after 24 hrs by flow cytometric analysis; type: functional, cell-based; conditions: Homo sapiens; in short: as §1
P388 [29] = assay: Antiproliferative activity against mouse adriamycin-resistant P388 cells after 48 hrs by XTT assay; type: functional, cell-based; conditions: P388, 48 h; in short: as §2
L1210 [30] = assay: Antiproliferative activity against mouse vincristine-resistant L1210 cells after 48 hrs by XTT assay; type: functional, cell-based; conditions: L1210, 48 h; in short: as §2
[31] = Cell cycle arrest in KB/HeLa cells assessed as accumulation at G1 phase at 1 nM after 24 hrs by flow cytometric analysis; type: functional, cell-based; conditions: Homo sapiens; in short: as §1
[32] = Cell cycle arrest in KB/HeLa cells assessed as accumulation at G1 phase at 0.1 nM after 24 hrs by flow cytometric analysis; type: functional, cell-based; conditions: Homo sapiens; in short: as §1
Tubulin [33] = assay: Displacement of [3H]colchicine from biotinylated tubulin by scintillation proximity assay; type: protein-complex assay, Homo sapiens
Tubulin [34] = target: Tubulin (Sus scrofa, UniProt P02554+P02550); assay: Inhibition of porcine brain tubulin polymerization
[35] = Cell cycle arrest in KB/HeLa cells assessed as accumulation at S phase at 31.6 nM after 24 hrs by flow cytometric analysis; type: functional, cell-based; conditions: Homo sapiens; in short: as §1
SF-268 = assay: Cytotoxicity against human SF268 cells after 48 hrs by XTT assay; type: functional, cell-based; conditions: SF-268, 48 h; in short: as §2
[36] = Cell cycle arrest in KB/HeLa cells assessed as accumulation at S phase at 1 nM after 24 hrs by flow cytometric analysis; type: functional, cell-based; conditions: Homo sapiens; in short: as §1
[37] = Cell cycle arrest in KB/HeLa cells assessed as accumulation at G1 phase at 10 nM after 24 hrs by flow cytometric analysis; type: functional, cell-based; conditions: Homo sapiens; in short: as §1
[38] = Antiproliferative activity against rat multidrug-resistant L12 cells after 48 hrs by XTT assay; type: functional, cell-based; conditions: L1.2, 48 h; in short: as §2
NCI-H460 = assay: Cytotoxicity against human NCI-H460 cells after 48 hrs by XTT assay; type: functional, cell-based; conditions: NCI-H460, 48 h; in short: as §2
[39] = Cell cycle arrest in KB/HeLa cells assessed as accumulation at G1 phase at 1000 nM after 24 hrs by flow cytometric analysis; type: functional, cell-based; conditions: Homo sapiens; in short: as §1

Structure (SMILES): COc1ccc(S(=O)(=O)Oc2c3ccccc3cc3ccccc23)cc1
- EC50 [1]: 0.135 µM
- IC50 (P388 [2]): 0.38 µM
- Activity [3]: 31%
- IC50 [4]: 0.37 µM
- Activity [5]: 0.8%
- Activity [6]: 90.5%
- Activity [7]: 62.7%
- Activity [8]: 61.8%
- IC50 (L1210 [9]): 0.54 µM
- IC50 [10]: 0.44 µM
- IC50 (K562): 0.09 µM
- IC50 (RKO [11]): > 9 µM
- Activity [12]: 12.6%
- Activity [13]: 25.5%
- Activity [14]: 11.4%
- Activity [15]: 11.4%
- Activity [16]: 11.7%
- Activity [17]: 94.4%
- Activity [18]: 26.7%
- Activity [19]: 56.4%
- Activity [20]: 8.4%
- Activity [21]: 12.4%
- Activity [22]: 61.6%
- Activity [23]: 26%
- Activity [24]: 26%
- IC50 (RKO [25]): 0.28 µM
- IC50 (SK-OV-3): 0.25 µM
- Activity [26]: 12.6%
- Activity [27]: 4.8%
- Activity [28]: 11.9%
- IC50 (P388 [29]): 0.27 µM
- IC50 (L1210 [30]): 0.46 µM
- Activity [31]: 62.1%
- Activity [32]: 61.4%
- IC50 (Tubulin [33]): 0.56 µM
- IC50 (Tubulin [34]): 1.2 µM
- Activity [35]: 26.8%
- IC50 (SF-268): 0.34 µM
- Activity [36]: 26.2%
- Activity [37]: 61.8%
- IC50 [38]: 0.36 µM
- IC50 (NCI-H460): 0.64 µM
- Activity [39]: 1.1%

Source: ChEMBL document CHEMBL1138290 (J Med Chem, 2007)
